Experimental findings from ChEMBL document CHEMBL2331243, “Discovery and mechanism study of SIRT1 activators that promote the deacetylation of fluorophore-labeled substrate” (J Med Chem, 2013) are described below.

The target in test [1] is T1, NAD-dependent protein deacetylase sirtuin-1 (Homo sapiens, UniProt Q96EB6).
T1 sequence (Q96EB6 whole entry): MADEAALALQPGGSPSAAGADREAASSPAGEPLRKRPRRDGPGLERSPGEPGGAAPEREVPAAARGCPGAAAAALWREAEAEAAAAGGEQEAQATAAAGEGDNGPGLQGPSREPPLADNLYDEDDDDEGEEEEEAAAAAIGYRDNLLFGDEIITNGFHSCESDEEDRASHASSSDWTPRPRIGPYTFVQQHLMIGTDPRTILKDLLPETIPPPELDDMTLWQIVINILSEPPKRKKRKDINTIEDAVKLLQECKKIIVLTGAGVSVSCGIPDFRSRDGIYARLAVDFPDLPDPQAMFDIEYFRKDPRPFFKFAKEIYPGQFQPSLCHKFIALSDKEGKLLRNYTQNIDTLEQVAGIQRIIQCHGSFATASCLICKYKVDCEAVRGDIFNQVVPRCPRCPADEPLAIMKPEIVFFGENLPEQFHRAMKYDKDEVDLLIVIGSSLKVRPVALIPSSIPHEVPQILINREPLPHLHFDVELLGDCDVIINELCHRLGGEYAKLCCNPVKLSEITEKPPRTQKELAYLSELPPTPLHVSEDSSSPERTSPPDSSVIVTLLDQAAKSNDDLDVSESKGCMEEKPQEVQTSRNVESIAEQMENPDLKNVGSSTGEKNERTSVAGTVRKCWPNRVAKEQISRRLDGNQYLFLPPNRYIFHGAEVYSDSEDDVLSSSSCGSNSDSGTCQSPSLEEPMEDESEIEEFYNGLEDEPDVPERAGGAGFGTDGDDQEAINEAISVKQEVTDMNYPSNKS
The experiment in a line: Activation of N-terminal His6-tagged SIRT1 (156 to 664 amino acid residues) (unknown origin) expressed in Escherichia coli BL21(DE3) using ac-RHKKac-AMC as substrate after 45 mins by fluorometric analysis.

Test [2] concerns the target T2, NAD-dependent protein deacetylase sirtuin-1 (Homo sapiens) (UniProt Q96EB6).
T2 sequence (whole entry): T1 sequence (Q96EB6 whole entry)
The experiment in a line: Activation of N-terminal His6-tagged SIRT1 (156 to 664 amino acid residues) (unknown origin) expressed in Escherichia coli BL21(DE3) using ac-RHKKac-AMC as substrate at 50 uM after 45 mins by fluorimetric analysis relative to control. In short, it runs like this:
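Fluorogenic deacetylation screen: 1 μM SIRT1 with 750 μM NAD⁺ and 31.25 μM ac-RHKK_ac-AMC in Tris buffer (25 mM Tris, 137 mM NaCl, 2.7 mM KCl, 1 mM MgCl₂, pH 8.0). Compounds at 50 μM from DMSO stocks; DMSO alone as blank. Trypsin then releases AMC from deacetylated peptide; fluorescence read at 340/490 nm.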

As a reminder, the EC50 is the concentration at which the effect is half-maximal. Low values mean an effect from little substance, high ones a need for much substance. `COc1c(/C=N/NC(=O)c2ccc3cc(Br)ccc3c2)cc(Br)c(O)c1Br` showed an EC50 in test [1] of 8.7 µM. The molecule also registered a max activation in test [2] of 298%.

For the molecule `O=C(Cc1ccccc1)Nc1ccccc1-c1cn2c(CN3CCNCC3)csc2n1`, the EC50 in test [1] amounted to 14 µM. This molecule also returned a max activation in test [2] of 130%.

Take `COc1c(Br)cc(/C=N/NC(=O)c2ccc(-c3ccccc3)cc2)c(O)c1Br`: in test [1], the EC50 was 28.1 µM. This molecule returned a max activation in test [2] of 242%.

Regarding `N#Cc1ccc(O)c(-c2ccc(C(=O)N/N=C/c3cc(Br)c(O)c(Br)c3O)cc2)c1`, a half-maximal effect in test [1] (EC50) was put at 3.7 µM. Also, in test [2], the max activation was determined as 196%.

In test [1], `O=C(Nc1ccccc1-c1cn2c(CN3CCNCC3)csc2n1)c1cc2ccccc2o1` had an EC50 of 0.61 µM. This molecule also gave a max activation in test [2] of 381%.

Take `O=C(N/N=C/c1cc(Br)c(O)c(Br)c1O)c1ccc2ccccc2c1`: the response in test [1] was half-maximal at 1.6 µM (EC50). The molecule also displayed a max activation in test [2] of 331%.

With `COc1c(Br)cc(/C=N/NC(=O)c2ccc3cc(Br)ccc3c2)c(O)c1Br`, the max activation in test [2] stood at 119%.

In test [1], `O=C(Nc1ccccc1-c1cn2c(CN3CCNCC3)csc2n1)c1ccc2ccccc2n1` showed an EC50 of 0.99 µM. For the same molecule, in test [2], the max activation worked out at 440%.

The molecule `O=C(N/N=C/c1cc(Br)c(O)c(Br)c1O)c1ccc(C(F)(F)F)cc1` returned an EC50 in test [1] of 20.5 µM. The molecule also had a max activation in test [2] of 161%.

The molecule `O=C(N/N=C/c1cc(Br)c(O)c(Br)c1O)c1ccc(Cl)cc1` gave an EC50 in test [1] of 7 µM. For the same molecule, the max activation in test [2] worked out at 174%.

With `O=C(N/N=C/c1cc(Br)c(O)c(Br)c1O)c1ccc2cc(-c3ccco3)ccc2c1`, in test [1], the 50% effective concentration (EC50) turned out to be 2.6 µM. In test [2], the max activation was 267%.

Regarding `O=C(N/N=C/c1cc(Br)c(O)c(Br)c1O)c1ccc(-c2ccco2)cc1`, the EC50 in test [1] amounted to 2.1 µM. In test [2], this molecule yielded a max activation of 374%.

Take `O=C(Nc1ccccc1-c1cn2c(CN3CCNCC3)csc2n1)C1CCCC1`: in test [1], the midpoint of the response, the EC50, lay at 130 µM. The molecule further showed a max activation in test [2] of 383%.

Take `O=C(N/N=C/c1cc(Br)c(O)c(Br)c1O)c1ccc(-c2ccccc2)cc1`: in test [1], the EC50 amounted to 1.7 µM. This molecule came in with a max activation in test [2] of 246%.

In the case of `COc1cc(OC)cc(C(=O)N/N=C/c2cc(Br)c(O)c(Br)c2O)c1`, the max activation in test [2] came to 112%.

Regarding `O=C(Nc1ccccc1-c1cn2c(CN3CCNCC3)csc2n1)c1ccncn1`, in test [1], the concentration giving a half-maximal response (EC50) amounted to 1.7 µM. This molecule had a max activation in test [2] of 270%.

`COc1cccc(C(=O)Nc2ccccc2-c2cn3c(CN4CCNCC4)csc3n2)c1`: in test [1], the concentration for a half-maximal effect (EC50) turned out to be 3.7 µM. In addition, the max activation in test [2] came to 928%.

In turn, `O=C(N/N=C/c1cc(Br)c(O)c(Br)c1O)c1ccc(-c2ccncc2)cc1` displayed an EC50 in test [1] of 1.6 µM. In addition, in test [2], the max activation turned out to be 390%.

Turning to `O=C(N/N=C/c1cc(Br)c(O)c(Br)c1O)c1ccc(-c2ccc3c(c2)OCO3)cc1`, the EC50 in test [1] stood at 3.4 µM. For the same molecule, the max activation in test [2] worked out at 380%.

For the molecule `COc1c(/C=N/NC(=O)c2ccc(-c3ccccc3)cc2)cc(Br)c(O)c1Br`, it took 18.1 µM to reach a half-maximal effect in test [1] (EC50). For the same molecule, the max activation in test [2] is 191%.

In turn, `CS(=O)(=O)c1ccc2cc(C(=O)N/N=C/c3cc(Br)c(O)c(Br)c3O)ccc2c1` had an EC50 in test [1] of 2.3 µM. Also, the max activation in test [2] stood at 368%.

On to `O=C(Nc1ccccc1-c1cn2c(CN3CCNCC3)csc2n1)c1cccc2cccnc12`, for which the EC50 in test [1] is 45 µM. The same molecule yielded a max activation in test [2] of 208%.

In turn, `O=C(Nc1ccccc1-c1cn2c(CN3CCNCC3)csc2n1)c1ccccc1` displayed an EC50 in test [1] of 25 µM. Further, the max activation in test [2] is 322%.

Take `O=C(Nc1ccccc1-c1cn2c(CN3CCNCC3)csc2n1)c1ccc2occc2c1`: the EC50 in test [1] is 6.9 µM. In test [2], the max activation was 380%.

`O=C(Nc1ccccc1-c1cn2c(CN3CCNCC3)csc2n1)c1cnc2ccccc2c1`: the midpoint of the response in test [1], the EC50, lay at 0.68 µM. Moreover, in test [2], the max activation was 301%.

`O=C(N/N=C/c1cc(Br)c(O)c(Br)c1O)c1ccc(-c2cccnc2)cc1`: in test [1], it took 2 µM to reach a half-maximal effect (EC50). In test [2], this molecule displayed a max activation of 314%.

The molecule `O=C(Nc1ccccc1-c1cn2c(CN3CCNCC3)csc2n1)c1cnc2ccccc2n1` showed a max activation in test [2] of 781%.
